Values after ≈ are worked out from the molar mass of the structure shown.
System: Enterobacter cloacae
Assay: Antibacterial activity against Enterobacter cloacae ATCC 13047 assessed as growth inhibition at 30 degC after 24 hrs by liquid broth dilution method
Format: functional
Conditions: ATCC 13047, 24 h
Outline: (§1)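 Strains kept at -80 °C in LB broth with 20% glycerol and grown from 1% (v/v) stock in nutritive broth (yeast extract 1 g/L, meat extract 2 g/L, peptone 5 g/L, NaCl 5 g/L) at 30 °C. Overnight culture adjusted to 0.5 McFarland (~1.5 × 10⁸ cfu/mL). Compound stock 1 g/L in DMSO, serially diluted in broth 1:2 to 1:512, mixed 1:1 with inoculum. Incubation 24 h, 150 rpm, 30 °C. OD600 read; MIC = lowest concentration with no OD increase in all replicates versus negative control.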

MIC [µg/mL] | SMILES
62.5 (≈ 141 µM) | CCCCCCCCOCCCCOC[C@H]1O[C@@H]2OC(C)(C)O[C@@H]2[C@H]2OC(C)(C)O[C@H]21
62.5 (≈ 142 µM) | CCCCCCCCOCC#CCOC[C@H]1O[C@@H]2OC(C)(C)O[C@@H]2[C@H]2OC(C)(C)O[C@H]21
62.5 (≈ 135 µM) | CCCCCCCCOc1ccc(OC[C@H]2O[C@@H]3OC(C)(C)O[C@@H]3[C@H]3OC(C)(C)O[C@H]32)cc1
62.5 (≈ 125 µM) | CCCCCCCCCCCCOCCCCOC[C@H]1O[C@@H]2OC(C)(C)O[C@@H]2[C@H]2OC(C)(C)O[C@H]21

System: Escherichia coli
Assay: Antibacterial activity against Escherichia coli ATCC 10536 assessed as growth inhibition at 30 degC after 24 hrs by liquid broth dilution method
Format: functional
Conditions: ATCC 10536, 24 h
Outline: as §1

MIC [µg/mL] | SMILES
62.5 (≈ 141 µM) | CCCCCCCCOCCCCOC[C@H]1O[C@@H]2OC(C)(C)O[C@@H]2[C@H]2OC(C)(C)O[C@H]21
62.5 (≈ 142 µM) | CCCCCCCCOCC#CCOC[C@H]1O[C@@H]2OC(C)(C)O[C@@H]2[C@H]2OC(C)(C)O[C@H]21
62.5 (≈ 135 µM) | CCCCCCCCOc1ccc(OC[C@H]2O[C@@H]3OC(C)(C)O[C@@H]3[C@H]3OC(C)(C)O[C@H]32)cc1
62.5 (≈ 125 µM) | CCCCCCCCCCCCOCCCCOC[C@H]1O[C@@H]2OC(C)(C)O[C@@H]2[C@H]2OC(C)(C)O[C@H]21

System: Micrococcus luteus
Assay: Antibacterial activity against Micrococcus luteus CIP 53.45 assessed as growth inhibition at 30 degC after 24 hrs by liquid broth dilution method
Format: functional
Conditions: CIP 53.45, 24 h
Outline: as §1

MIC [µg/mL] | SMILES
62.5 (≈ 141 µM) | CCCCCCCCOCCCCOC[C@H]1O[C@@H]2OC(C)(C)O[C@@H]2[C@H]2OC(C)(C)O[C@H]21
62.5 (≈ 142 µM) | CCCCCCCCOCC#CCOC[C@H]1O[C@@H]2OC(C)(C)O[C@@H]2[C@H]2OC(C)(C)O[C@H]21
62.5 (≈ 135 µM) | CCCCCCCCOc1ccc(OC[C@H]2O[C@@H]3OC(C)(C)O[C@@H]3[C@H]3OC(C)(C)O[C@H]32)cc1
15.6 (≈ 31.2 µM) | CCCCCCCCCCCCOCCCCOC[C@H]1O[C@@H]2OC(C)(C)O[C@@H]2[C@H]2OC(C)(C)O[C@H]21

System: Geobacillus stearothermophilus
Assay: Antibacterial activity against Bacillus stearothermophilus ATTC 12980 assessed as growth inhibition at 30 degC after 24 hrs by liquid broth dilution method
Format: functional
Conditions: ATTC 12980, 24 h
Outline: as §1

MIC [µg/mL] | SMILES
62.5 (≈ 141 µM) | CCCCCCCCOCCCCOC[C@H]1O[C@@H]2OC(C)(C)O[C@@H]2[C@H]2OC(C)(C)O[C@H]21
62.5 (≈ 142 µM) | CCCCCCCCOCC#CCOC[C@H]1O[C@@H]2OC(C)(C)O[C@@H]2[C@H]2OC(C)(C)O[C@H]21
62.5 (≈ 135 µM) | CCCCCCCCOc1ccc(OC[C@H]2O[C@@H]3OC(C)(C)O[C@@H]3[C@H]3OC(C)(C)O[C@H]32)cc1
31.2 (≈ 62.4 µM) | CCCCCCCCCCCCOCCCCOC[C@H]1O[C@@H]2OC(C)(C)O[C@@H]2[C@H]2OC(C)(C)O[C@H]21

System: Pseudomonas aeruginosa
Assay: Antibacterial activity against Pseudomonas aeruginosa CIP A22 assessed as growth inhibition at 30 degC after 24 hrs by liquid broth dilution method
Format: functional
Conditions: CIP A22, 24 h
Outline: as §1

MIC [µg/mL] | SMILES
62.5 (≈ 141 µM) | CCCCCCCCOCCCCOC[C@H]1O[C@@H]2OC(C)(C)O[C@@H]2[C@H]2OC(C)(C)O[C@H]21
62.5 (≈ 142 µM) | CCCCCCCCOCC#CCOC[C@H]1O[C@@H]2OC(C)(C)O[C@@H]2[C@H]2OC(C)(C)O[C@H]21
125 (≈ 269 µM) | CCCCCCCCOc1ccc(OC[C@H]2O[C@@H]3OC(C)(C)O[C@@H]3[C@H]3OC(C)(C)O[C@H]32)cc1
62.5 (≈ 125 µM) | CCCCCCCCCCCCOCCCCOC[C@H]1O[C@@H]2OC(C)(C)O[C@@H]2[C@H]2OC(C)(C)O[C@H]21

System: Citrobacter freundii
Assay: Antibacterial activity against Citrobacter freundii ATCC 6750 assessed as growth inhibition at 30 degC after 24 hrs by liquid broth dilution method
Format: functional
Conditions: ATCC 6750, 24 h
Outline: as §1

MIC [µg/mL] | SMILES
62.5 (≈ 141 µM) | CCCCCCCCOCCCCOC[C@H]1O[C@@H]2OC(C)(C)O[C@@H]2[C@H]2OC(C)(C)O[C@H]21
62.5 (≈ 142 µM) | CCCCCCCCOCC#CCOC[C@H]1O[C@@H]2OC(C)(C)O[C@@H]2[C@H]2OC(C)(C)O[C@H]21
125 (≈ 269 µM) | CCCCCCCCOc1ccc(OC[C@H]2O[C@@H]3OC(C)(C)O[C@@H]3[C@H]3OC(C)(C)O[C@H]32)cc1
62.5 (≈ 125 µM) | CCCCCCCCCCCCOCCCCOC[C@H]1O[C@@H]2OC(C)(C)O[C@@H]2[C@H]2OC(C)(C)O[C@H]21

System: Mycolicibacterium smegmatis
Assay: Antibacterial activity against Mycobacterium smegmatis CIP 73.26 assessed as growth inhibition at 37 degC after 24 hrs by liquid broth dilution method
Format: functional
Conditions: CIP 73.26, 24 h
Outline: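 Inoculum at 0.5 McFarland (~1.5 × 10⁸ cfu/mL). DMSO stock (1 g/L) serially diluted in the same medium 1:2 to 1:512. Shaken 24 h at 150 rpm, 37 °C. MIC = lowest concentration with no OD600 rise in any replicate versus negative control.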

MIC [µg/mL] | SMILES
62.5 (≈ 141 µM) | CCCCCCCCOCCCCOC[C@H]1O[C@@H]2OC(C)(C)O[C@@H]2[C@H]2OC(C)(C)O[C@H]21
62.5 (≈ 142 µM) | CCCCCCCCOCC#CCOC[C@H]1O[C@@H]2OC(C)(C)O[C@@H]2[C@H]2OC(C)(C)O[C@H]21
62.5 (≈ 135 µM) | CCCCCCCCOc1ccc(OC[C@H]2O[C@@H]3OC(C)(C)O[C@@H]3[C@H]3OC(C)(C)O[C@H]32)cc1
31.2 (≈ 62.4 µM) | CCCCCCCCCCCCOCCCCOC[C@H]1O[C@@H]2OC(C)(C)O[C@@H]2[C@H]2OC(C)(C)O[C@H]21

System: Dickeya chrysanthemi
Assay: Antibacterial activity against Erwinia chrysanthemi EC3937 assessed as growth inhibition at 30 degC after 24 hrs by liquid broth dilution method
Format: functional
Conditions: EC3937, 24 h
Outline: as §1

MIC [µg/mL] | SMILES
62.5 (≈ 141 µM) | CCCCCCCCOCCCCOC[C@H]1O[C@@H]2OC(C)(C)O[C@@H]2[C@H]2OC(C)(C)O[C@H]21
62.5 (≈ 142 µM) | CCCCCCCCOCC#CCOC[C@H]1O[C@@H]2OC(C)(C)O[C@@H]2[C@H]2OC(C)(C)O[C@H]21
62.5 (≈ 135 µM) | CCCCCCCCOc1ccc(OC[C@H]2O[C@@H]3OC(C)(C)O[C@@H]3[C@H]3OC(C)(C)O[C@H]32)cc1
62.5 (≈ 125 µM) | CCCCCCCCCCCCOCCCCOC[C@H]1O[C@@H]2OC(C)(C)O[C@@H]2[C@H]2OC(C)(C)O[C@H]21

System: Sinorhizobium meliloti
Assay: Antibacterial activity against Sinorhizobium meliloti Rm1021 assessed as growth inhibition at 30 degC after 24 hrs by liquid broth dilution method
Format: functional
Conditions: Rm1021, 24 h
Outline: as §1

MIC [µg/mL] | SMILES
62.5 (≈ 141 µM) | CCCCCCCCOCCCCOC[C@H]1O[C@@H]2OC(C)(C)O[C@@H]2[C@H]2OC(C)(C)O[C@H]21
62.5 (≈ 142 µM) | CCCCCCCCOCC#CCOC[C@H]1O[C@@H]2OC(C)(C)O[C@@H]2[C@H]2OC(C)(C)O[C@H]21
62.5 (≈ 135 µM) | CCCCCCCCOc1ccc(OC[C@H]2O[C@@H]3OC(C)(C)O[C@@H]3[C@H]3OC(C)(C)O[C@H]32)cc1
62.5 (≈ 125 µM) | CCCCCCCCCCCCOCCCCOC[C@H]1O[C@@H]2OC(C)(C)O[C@@H]2[C@H]2OC(C)(C)O[C@H]21

System: Staphylococcus aureus
Assay: Antibacterial activity against Staphylococcus aureus subsp aureus CIP 53.154 assessed as growth inhibition at 30 degC after 24 hrs by liquid broth dilution method
Format: functional
Conditions: CIP 53.154, 24 h
Outline: as §1

MIC [µg/mL] | SMILES
125 (≈ 281 µM) | CCCCCCCCOCCCCOC[C@H]1O[C@@H]2OC(C)(C)O[C@@H]2[C@H]2OC(C)(C)O[C@H]21
125 (≈ 284 µM) | CCCCCCCCOCC#CCOC[C@H]1O[C@@H]2OC(C)(C)O[C@@H]2[C@H]2OC(C)(C)O[C@H]21
125 (≈ 269 µM) | CCCCCCCCOc1ccc(OC[C@H]2O[C@@H]3OC(C)(C)O[C@@H]3[C@H]3OC(C)(C)O[C@H]32)cc1
125 (≈ 250 µM) | CCCCCCCCCCCCOCCCCOC[C@H]1O[C@@H]2OC(C)(C)O[C@@H]2[C@H]2OC(C)(C)O[C@H]21
